Entries after “also recorded” stand apart in the source; their conditions may differ.
Legend:
CYP2C9 = CYP2C9 (Homo sapiens, UniProt P11712); assay: Human liver microsome CYP inhibition assay, CYP2C9; assay type: biochemical; conditions: human liver microsomes
Outline: (§1)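 Human liver microsomes were mixed with an isoform-specific CYP substrate and either compound or a positive-control inhibitor, then pre-incubated at 37 °C for 30 min. Reactions were started by adding an NADPH-regenerating system.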

[1] = Stability in human plasma; assay type: in vitro ADME; conditions: 2 μM, after 4 h
CYP2D6 = CYP2D6 (Homo sapiens, UniProt P10635); assay: Human liver microsome CYP inhibition assay, CYP2D6; assay type: biochemical; conditions: human liver microsomes
Outline: as §1

[2] = system: Salmonella typhimurium tester strains TA98, TA100, TA1535, TA1537 and Escherichia coli strain WP2 uvrA; assay: Ames bacterial reverse mutation assay; conditions: 1.4 × 10^−7 to 2.3 mM
[3] = Single-dose pharmacokinetics in mice; assay type: in vivo, male CD1 mice
C. elegans strain N2 = assay: C. elegans lifespan assay; assay type: in vivo; conditions: for maximal lifespan: untreated 27 d
CYP2C19 = CYP2C19 (Homo sapiens, UniProt P33261); assay: Human liver microsome CYP inhibition assay, CYP2C19; assay type: biochemical; conditions: human liver microsomes
Outline: as §1

CYP2C8 = biological target: T1, CYP2C8 (Homo sapiens, UniProt P10632); assay: Human liver microsome CYP inhibition assay, CYP2C8; assay type: biochemical; conditions: human liver microsomes
T1 sequence (P10632 1-490): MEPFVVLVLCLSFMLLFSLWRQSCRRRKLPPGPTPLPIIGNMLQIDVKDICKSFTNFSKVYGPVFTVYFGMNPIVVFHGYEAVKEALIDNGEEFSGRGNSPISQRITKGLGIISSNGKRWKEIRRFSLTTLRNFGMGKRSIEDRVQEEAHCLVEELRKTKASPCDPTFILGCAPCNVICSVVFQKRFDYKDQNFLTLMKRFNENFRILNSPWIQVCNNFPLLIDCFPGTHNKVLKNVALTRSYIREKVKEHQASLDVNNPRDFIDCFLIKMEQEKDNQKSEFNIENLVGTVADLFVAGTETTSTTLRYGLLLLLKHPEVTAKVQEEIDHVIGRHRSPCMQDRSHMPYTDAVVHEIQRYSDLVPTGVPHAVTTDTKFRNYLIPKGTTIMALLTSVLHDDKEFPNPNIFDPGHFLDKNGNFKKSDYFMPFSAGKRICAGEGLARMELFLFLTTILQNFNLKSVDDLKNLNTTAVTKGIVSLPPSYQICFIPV
Outline: as §1

[4] = Stability in mouse liver microsomes; assay type: in vitro ADME, mouse (strain CD1); conditions: 2 μM, after 2 h
Outline: (§2)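 Compound (2 μM) was incubated at 37 °C with human or CD1 mouse liver microsome suspension. The reaction was initiated by adding NADPH as CYP cofactor.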

CYP1A2 = biological target: T2, CYP1A2 (Homo sapiens, UniProt P05177); assay: Human liver microsome CYP inhibition assay, CYP1A2; assay type: biochemical; conditions: human liver microsomes
T2 sequence (P05177 1-516): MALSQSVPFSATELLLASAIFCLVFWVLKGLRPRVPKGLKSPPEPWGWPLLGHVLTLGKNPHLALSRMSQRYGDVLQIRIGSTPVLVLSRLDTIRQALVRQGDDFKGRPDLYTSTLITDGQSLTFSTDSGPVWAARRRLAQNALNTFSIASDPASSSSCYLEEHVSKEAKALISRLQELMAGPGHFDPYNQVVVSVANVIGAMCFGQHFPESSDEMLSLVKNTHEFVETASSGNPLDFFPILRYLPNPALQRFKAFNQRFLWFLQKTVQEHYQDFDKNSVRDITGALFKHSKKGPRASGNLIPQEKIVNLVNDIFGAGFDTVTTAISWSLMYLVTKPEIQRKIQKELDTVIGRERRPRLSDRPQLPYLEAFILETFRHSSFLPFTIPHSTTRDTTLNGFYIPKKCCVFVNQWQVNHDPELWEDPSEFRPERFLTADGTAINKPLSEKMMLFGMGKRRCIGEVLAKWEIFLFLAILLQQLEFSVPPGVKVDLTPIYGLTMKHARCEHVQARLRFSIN
Outline: as §1

[5] = Bidirectional Caco-2 cell permeability assay; assay type: in vitro ADME; conditions: human
[6] = Single-dose safety observation and gross necropsy in mice; assay type: in vivo, male CD1 mice
Outline: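 Male CD1 mice (n = 3/group) were housed individually in metabolic cages and fasted 4 h, with food returned 2 h post-dose. They received one oral gavage of 25, 50 or 100 mg kg−1 (2.5–10 mg mL−1; 10 mL kg−1) in 40% DMSO/60% 0.5% methyl cellulose. Animals were monitored 14 days and weighed pre-dose and on days 7 and 14. CO2 euthanasia was followed by gross necropsy.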

CYP3A4 = CYP3A4 (Homo sapiens, UniProt P08684); assay: Human liver microsome CYP inhibition assay, CYP3A4; assay type: biochemical; conditions: human liver microsomes
Outline: as §1

[7] = Plasma protein binding, rapid equilibrium dialysis; assay type: in vitro ADME; conditions: human, pH 7.4
Outline: (§3)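 Equilibrium dialysis (RED): compound was spiked at 2 μM into human or CD1 mouse plasma against PBS pH 7.4. Warfarin served as positive control. Plates were shaken gently at 37 °C for 6 h, and both chambers were quantified by LC–MS to give the unbound fraction.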

[8] = Single-dose pharmacokinetics in rats; assay type: in vivo, male Sprague–Dawley rats; conditions: rats vs mice, oral single dose
Outline: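 Male Sprague–Dawley rats with jugular vein cannulas (n = 3/group) were fasted overnight, with food returned 4 h post-dose. Single oral gavage of 100 or 200 mg kg−1 (10 or 20 mg mL−1; 10 mL kg−1) in 40% DMSO/60% 0.5% methyl cellulose. Cannula blood was drawn at 0.5, 1, 2, 4, 6, 8 and 24 h into K2EDTA, spun to plasma at 5 °C and stored at −70 °C for PK analysis.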

HepG2 cells = assay: HepG2 cytotoxicity assay; assay type: cell-based, human; conditions: 50 μM
Outline: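 HepG2 cells were kept in DMEM with 10% FBS and penicillin/streptomycin at 37 °C, 5% CO2, seeded ~5000 cells/well and allowed to attach overnight. Serial dilutions of compound in medium were added, with 0.1% DMSO vehicle and terfenadine as positive control. Viability was read by CellTiter-Glo ATP luminescence and normalized to vehicle as % viability per concentration.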

[9] = biological target: cloned hERG potassium channels (Homo sapiens, UniProt Q12809); assay: hERG assay, automated patch clamp; assay type: cell-based
Outline: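 Automated parallel patch clamp (QPatch II) was run at room temperature on HEK293 cells expressing KCNH2. Compound was applied at 0.1, 1, 10 and 100 μM (n ≥ 3), at least 6 min per concentration, from DMSO stocks diluted into HEPES-buffered saline. Cisapride 0.05 μM served as positive control. % current inhibition came from steady-state currents before and after each application.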

[10] = Stability in human liver microsomes; assay type: in vitro ADME; conditions: 2 μM, after 2 h
Outline: as §2

PCFT transporter = biological target: T3, PCFT transporter (Homo sapiens, UniProt Q96NT5); assay: Folate uptake assay in Caco-2 cell monolayers; assay type: cell-based; conditions: Caco-2, pH 5.5, read-out: inhibition of folate uptake
T3 sequence (Q96NT5 1-459): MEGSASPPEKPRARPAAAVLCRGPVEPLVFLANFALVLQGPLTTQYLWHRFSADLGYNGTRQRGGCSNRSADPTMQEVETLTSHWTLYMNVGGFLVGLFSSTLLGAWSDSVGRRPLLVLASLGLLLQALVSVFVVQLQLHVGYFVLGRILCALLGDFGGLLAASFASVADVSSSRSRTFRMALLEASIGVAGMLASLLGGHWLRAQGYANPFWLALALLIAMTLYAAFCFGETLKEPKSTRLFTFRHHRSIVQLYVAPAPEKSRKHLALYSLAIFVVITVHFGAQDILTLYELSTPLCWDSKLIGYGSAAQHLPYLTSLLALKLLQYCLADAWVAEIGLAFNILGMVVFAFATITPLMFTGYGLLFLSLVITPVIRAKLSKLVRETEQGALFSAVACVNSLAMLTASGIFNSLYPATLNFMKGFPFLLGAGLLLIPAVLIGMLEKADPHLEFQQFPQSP
Outline: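 Caco-2 cells were grown in high-glucose DMEM with 10% FBS, penicillin/streptomycin and NEAA, seeded at 3 × 10^4 cells/well and differentiated 8–10 days. Monolayers were pre-incubated 30 min at 37 °C in HBSS/10 mM MES pH 5.5 with compound (50 μM), pemetrexed or DMSO, then exposed 6 min to 10 nM [3H]folic acid ± inhibitor. Uptake was counted by scintillation, normalized to BCA protein and expressed as % of vehicle. Run in duplicate.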

[11] = Plasma protein binding, rapid equilibrium dialysis; assay type: in vitro ADME, mouse (strain CD1); conditions: CD1, mouse, pH 7.4
Outline: as §3

CYP2B6 = biological target: T4, CYP2B6 (Homo sapiens, UniProt P20813); assay: Human liver microsome CYP inhibition assay, CYP2B6; assay type: biochemical; conditions: human liver microsomes
T4 sequence (P20813 1-491): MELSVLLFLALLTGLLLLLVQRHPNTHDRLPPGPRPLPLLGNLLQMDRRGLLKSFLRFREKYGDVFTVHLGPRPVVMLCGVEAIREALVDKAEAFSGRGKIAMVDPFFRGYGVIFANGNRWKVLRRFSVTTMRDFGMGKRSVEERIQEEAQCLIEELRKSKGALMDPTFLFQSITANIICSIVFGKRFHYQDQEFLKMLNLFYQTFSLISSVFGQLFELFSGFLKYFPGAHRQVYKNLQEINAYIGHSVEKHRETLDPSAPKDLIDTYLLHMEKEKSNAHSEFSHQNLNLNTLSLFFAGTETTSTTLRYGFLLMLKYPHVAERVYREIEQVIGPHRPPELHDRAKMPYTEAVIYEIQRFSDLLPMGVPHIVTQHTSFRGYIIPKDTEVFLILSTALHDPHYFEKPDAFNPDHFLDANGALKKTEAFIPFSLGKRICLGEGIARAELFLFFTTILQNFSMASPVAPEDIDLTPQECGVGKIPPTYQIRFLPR
Outline: as §1

[12] = Stability in mouse plasma; assay type: in vitro ADME, mouse (strain CD1); conditions: 2 μM, after 4 h
[13] = Single-dose safety observation and gross necropsy in rats; assay type: in vivo, male Sprague–Dawley rats
Outline: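 Male Sprague–Dawley rats (n = 3/group) were housed in metabolic cages and fasted overnight, with food returned 4 h post-dose. They received one oral gavage of 100 or 200 mg kg−1 (10 mL kg−1) in 40% DMSO/60% 0.5% methyl cellulose. Animals were monitored for 14 days, with body weight recorded before dosing and on days 7 and 14. Gross necropsy was done after CO2 euthanasia.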

[14] = male, CD1, mouse, plasma, po, 100 mg/kg
[15] = continuous exposure, 50 and 100 μM
[16] = monitored 14 days after single oral dose

Chain of CYP2C19 (P33261 whole entry): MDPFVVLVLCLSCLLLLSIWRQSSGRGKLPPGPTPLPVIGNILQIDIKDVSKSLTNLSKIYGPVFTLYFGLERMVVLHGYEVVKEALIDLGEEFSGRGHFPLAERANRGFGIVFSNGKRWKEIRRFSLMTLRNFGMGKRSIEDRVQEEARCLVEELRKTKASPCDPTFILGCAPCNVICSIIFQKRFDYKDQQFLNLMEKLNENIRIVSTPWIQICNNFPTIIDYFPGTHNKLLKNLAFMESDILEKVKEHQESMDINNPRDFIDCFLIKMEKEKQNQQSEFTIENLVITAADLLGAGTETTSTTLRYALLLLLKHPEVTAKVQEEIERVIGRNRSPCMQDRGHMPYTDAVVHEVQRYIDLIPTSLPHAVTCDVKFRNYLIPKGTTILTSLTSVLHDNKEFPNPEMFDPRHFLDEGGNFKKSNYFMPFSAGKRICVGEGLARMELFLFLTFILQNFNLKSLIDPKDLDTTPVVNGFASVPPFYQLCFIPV
Chain of CYP2C9 (P11712 whole entry, canonical isoform): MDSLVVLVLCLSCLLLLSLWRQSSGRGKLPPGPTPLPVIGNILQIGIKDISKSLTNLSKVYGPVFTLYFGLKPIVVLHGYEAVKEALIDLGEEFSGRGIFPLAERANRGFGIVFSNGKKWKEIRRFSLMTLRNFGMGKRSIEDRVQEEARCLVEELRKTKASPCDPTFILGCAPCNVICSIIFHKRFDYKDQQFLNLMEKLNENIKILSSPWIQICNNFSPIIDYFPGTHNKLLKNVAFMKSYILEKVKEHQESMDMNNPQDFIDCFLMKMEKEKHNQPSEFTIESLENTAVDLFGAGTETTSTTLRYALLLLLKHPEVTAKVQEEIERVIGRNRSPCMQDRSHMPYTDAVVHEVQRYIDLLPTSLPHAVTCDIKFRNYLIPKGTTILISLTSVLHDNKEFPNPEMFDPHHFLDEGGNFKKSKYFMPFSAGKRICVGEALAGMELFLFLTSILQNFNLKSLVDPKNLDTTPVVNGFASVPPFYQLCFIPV
Chain of CYP3A4 (P08684 whole entry): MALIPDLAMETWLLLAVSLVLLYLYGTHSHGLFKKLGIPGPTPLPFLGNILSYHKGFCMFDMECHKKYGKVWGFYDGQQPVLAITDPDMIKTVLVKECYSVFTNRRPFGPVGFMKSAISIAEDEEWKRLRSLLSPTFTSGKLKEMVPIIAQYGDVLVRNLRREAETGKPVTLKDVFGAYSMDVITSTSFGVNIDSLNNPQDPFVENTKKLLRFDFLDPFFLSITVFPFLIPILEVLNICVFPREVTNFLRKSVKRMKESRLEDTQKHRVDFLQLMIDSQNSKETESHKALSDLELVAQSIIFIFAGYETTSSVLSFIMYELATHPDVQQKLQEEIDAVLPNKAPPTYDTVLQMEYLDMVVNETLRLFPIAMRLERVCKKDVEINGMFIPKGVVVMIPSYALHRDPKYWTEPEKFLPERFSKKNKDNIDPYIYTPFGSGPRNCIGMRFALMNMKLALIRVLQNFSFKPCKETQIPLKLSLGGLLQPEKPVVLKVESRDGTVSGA
Chain of CYP2D6 (P10635 whole entry): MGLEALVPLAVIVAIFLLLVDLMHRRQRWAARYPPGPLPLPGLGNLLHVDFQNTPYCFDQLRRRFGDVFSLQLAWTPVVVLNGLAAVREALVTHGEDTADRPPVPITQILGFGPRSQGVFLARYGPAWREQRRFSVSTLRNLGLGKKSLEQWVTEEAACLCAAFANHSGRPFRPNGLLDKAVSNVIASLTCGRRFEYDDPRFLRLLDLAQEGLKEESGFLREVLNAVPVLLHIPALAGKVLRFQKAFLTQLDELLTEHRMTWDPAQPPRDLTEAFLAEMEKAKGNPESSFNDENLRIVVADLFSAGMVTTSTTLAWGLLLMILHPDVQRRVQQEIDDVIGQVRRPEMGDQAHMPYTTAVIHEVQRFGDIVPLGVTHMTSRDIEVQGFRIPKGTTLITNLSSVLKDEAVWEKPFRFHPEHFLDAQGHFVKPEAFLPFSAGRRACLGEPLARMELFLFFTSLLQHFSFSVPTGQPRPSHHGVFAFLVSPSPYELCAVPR
Chain of cloned hERG potassium channels (Q12809 whole entry): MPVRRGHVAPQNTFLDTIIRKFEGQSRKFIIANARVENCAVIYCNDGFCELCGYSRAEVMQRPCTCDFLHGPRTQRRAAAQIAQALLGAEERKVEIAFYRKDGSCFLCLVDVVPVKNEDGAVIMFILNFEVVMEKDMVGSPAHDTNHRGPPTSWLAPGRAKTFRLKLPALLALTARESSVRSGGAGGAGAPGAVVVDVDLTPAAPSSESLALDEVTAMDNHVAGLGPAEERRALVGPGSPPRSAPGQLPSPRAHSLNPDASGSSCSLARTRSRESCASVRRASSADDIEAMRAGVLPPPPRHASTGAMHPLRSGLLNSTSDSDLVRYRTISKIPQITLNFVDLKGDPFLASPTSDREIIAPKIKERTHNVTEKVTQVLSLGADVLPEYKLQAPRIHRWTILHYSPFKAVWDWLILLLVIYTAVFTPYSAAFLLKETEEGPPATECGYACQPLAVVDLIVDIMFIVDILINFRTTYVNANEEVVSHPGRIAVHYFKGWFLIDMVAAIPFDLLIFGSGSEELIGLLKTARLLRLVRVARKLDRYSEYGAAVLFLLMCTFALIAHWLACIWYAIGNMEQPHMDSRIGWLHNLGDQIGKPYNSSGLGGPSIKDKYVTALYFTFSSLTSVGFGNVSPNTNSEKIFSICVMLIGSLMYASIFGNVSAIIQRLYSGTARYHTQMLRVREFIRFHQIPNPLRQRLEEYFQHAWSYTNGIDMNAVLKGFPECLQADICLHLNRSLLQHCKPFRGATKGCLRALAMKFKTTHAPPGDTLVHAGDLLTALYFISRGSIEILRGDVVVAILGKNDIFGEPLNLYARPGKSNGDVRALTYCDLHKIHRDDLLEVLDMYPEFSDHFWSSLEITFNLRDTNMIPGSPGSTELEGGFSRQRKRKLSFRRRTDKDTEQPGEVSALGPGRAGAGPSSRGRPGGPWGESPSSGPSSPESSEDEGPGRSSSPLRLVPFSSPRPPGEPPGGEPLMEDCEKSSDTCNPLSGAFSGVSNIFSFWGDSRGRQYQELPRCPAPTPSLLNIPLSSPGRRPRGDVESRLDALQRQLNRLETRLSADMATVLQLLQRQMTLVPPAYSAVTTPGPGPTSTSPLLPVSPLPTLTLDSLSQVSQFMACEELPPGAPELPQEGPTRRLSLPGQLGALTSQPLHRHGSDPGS

CC(=O)N1CCC(C(=O)N2CCN3C(=O)c4cc(-c5ccccc5)ccc4NC(=O)C3C2)CC1 (centres unmarked) [MPOL_B_1, 13-(1-acetylpiperidine-4-carbonyl)-5-phenyl-1,9,13-triazatricyclo[9.4.0.03,8]pentadeca-3(8),4,6-triene-2,10-dione]
inhibition at 5 min, 50 µM (CYP2C9): 11.4% | Stability in human plasma [1]: >90% after 4 h | inhibition at 5 min, 50 µM (CYP2D6): 16.9% | Ames mutagenicity test [2]: Not mutagenic | concentration of the drug in fecal samples ([3]; collected 24 hours after oral administration): 5 to 10 mg/g | AUC(0-t) [3, 14]: 2380 ± 1180 ng·h/mL | Cmax [3, 14]: 416 ± 67 ng/mL | Tmax [3, 14]: 1.7 ± 0.6 h | half-life [3, 14]: 5.7 ± 4.1 h | systemic bioavailability (dose proportionality of AUC) ([3]; mice, oral gavage 25, 50 and 100 mg kg^−1): became saturated at doses of 50 mg kg^−1 and above | maximal lifespan (C. elegans strain N2; 50 μM): 35 days | maximal lifespan (C. elegans strain N2; 100 μM): 35 days | increase of lifespan (C. elegans strain N2; C. elegans): up to 30% | longer maximal lifespan (C. elegans strain N2; [15]): ~30% | longer mean lifespan (C. elegans strain N2; [15]): ~30% | inhibition at 5 min, 50 µM (CYP2C19): 19.4% | inhibition at 5 min, 50 µM (CYP2C8): 4.9% | Stability in mouse microsomes [4]: 83% after 2 h | inhibition at 5 min, 50 µM (CYP1A2): 5.2% | Papp A→B at 2 h, 10 μM [5]: 0.37 ×10⁻⁶ cm/s | Papp B→A at 2 h, 10 μM [5]: 7.17 ×10⁻⁶ cm/s | gross necropsy ([6]; group 2, 50 mg kg^−1): had an enlarged stomach when gross necropsy was performed, and another from the same group had dark patches on the lungs | gross necropsy ([6]; highest dose (100 mg kg^−1)): no organ pathologies or other abnormalities; also recorded: No abnormalities | body weight loss [6, 16]: no significant body weight loss | signs of illness [6, 16]: no signs of illness | inhibition at 5 min, 50 µM (CYP3A4): 22.5% | fraction unbound at 6 h, 2 μM [7]: 0.525 ± 0.08 | systemic bioavailability in rats, times lower than in mice [8]: approximately 10 times | Hep2 cells cytotoxicity (HepG2 cells): Not significant | IC50 [9]: 87 µM | Stability in human microsomes [10]: >90% after 2 h | inhibition at 50 µM (PCFT transporter): 42% | fraction unbound at 6 h, 2 μM [11]: 0.294 ± 0.059 | inhibition at 5 min, 50 µM (CYP2B6): 0% | Stability in mouse plasma [12]: >90% after 4 h | gross necropsy ([13]; group 1, 100 mg kg^−1): enlarged stomach and caecum and blood in the abdominal cavity | gross necropsy ([13]; highest dose (200 mg kg^−1)): no organ pathologies or other abnormalities | body weight loss [13, 16]: no significant body weight loss | signs of illness [13, 16]: no signs of illness

Cc1ccc(NC(=O)N2Cc3[nH]cnc3C[C@H]2c2nc(-c3ccc4c(c3)OCO4)no2)cc1 [MPOL_D_1, (6S)-6-[3-(2H-1,3-benzodioxol-5-yl)-1,2,4-oxadiazol-5-yl]-N-(4-methylphenyl)3H,4H,5H,6H,7H-imidazo[4,5-c]pyridine-5-carboxamide]
effect on lifespan (C. elegans strain N2; dose range 1–100 μM, compared with MPOL_B_1): did not exhibit similar effects

Nc1nc2[nH]cc(CCc3ccc(C(=O)N[C@@H](CCC(=O)O)C(=O)O)cc3)c2c(=O)[nH]1 [pemetrexed, reference compound]
inhibition at 50 µM (PCFT transporter): 62%

Source: article PMC12777986 (RSC Medicinal Chemistry, 2025)
